Laboratory results published in ChEMBL document CHEMBL1938274, “Discovery of potent and specific CXCR3 antagonists” (Bioorg Med Chem Lett, 2012).
Each block holds one molecule with its values, some of them ahead of it.

How the values were obtained:
[1] = target: T1, Cytochrome P450 3A4 (Homo sapiens, UniProt P08684); assay: Time dependent inhibition of CYP3A4; type: ADME
[2] = target: T2, C-X-C chemokine receptor type 3 (Homo sapiens, UniProt P49682); assay: Displacement of [125I]-IP-10 from CXCR3 in presence of 100% human serum
T2 sequence (P49682 whole entry): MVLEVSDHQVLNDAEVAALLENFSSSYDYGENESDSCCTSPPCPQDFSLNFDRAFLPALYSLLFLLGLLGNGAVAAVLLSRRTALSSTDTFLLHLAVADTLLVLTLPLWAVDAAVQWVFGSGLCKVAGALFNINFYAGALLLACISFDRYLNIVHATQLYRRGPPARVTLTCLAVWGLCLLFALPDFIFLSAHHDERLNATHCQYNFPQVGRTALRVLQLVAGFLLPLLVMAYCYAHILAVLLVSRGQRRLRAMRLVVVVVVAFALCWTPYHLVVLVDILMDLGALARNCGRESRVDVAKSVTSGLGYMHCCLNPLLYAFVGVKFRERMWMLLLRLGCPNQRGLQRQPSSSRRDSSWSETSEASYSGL

[3] = target: T2, C-X-C chemokine receptor type 3; assay: Displacement of [125I]-IP-10 from CXCR3
[4] = target: T1, Cytochrome P450 3A4; assay: Inhibition of CYP3A4; type: ADME
[5] = target: Cytochrome P450 2D6 (Homo sapiens, UniProt P10635); assay: Inhibition of CYP2D6; type: ADME
[6] = system: PBL; assay: Toxicity in human PBL assessed as chromosomal aberrations at 7.81 to 1000 ug/mL in the presence of S9; type: cell-based
How it was run: (§1)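 Cultured human peripheral blood lymphocytes exposed at 7.81–1000 μg/mL, with and without S9 metabolic activation; chromosomal aberrations scored.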

[7] = system: PBL; assay: Toxicity in human PBL assessed as chromosomal aberrations at 7.81 to 1000 ug/mL; type: cell-based; how it was run: as §1
[8] = system: Canis familiaris; assay: Hepatic blood flow in Beagle dog at 0.5 mg/kg, iv; type: ADME, organism-based, Canis lupus familiaris, Liver; set-up: dose 0.5 mg/kg, route intravenous; details: in vivo
How it was run: (§2)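 Single intravenous dose in 10% N,N-dimethylacetamide, 10% ethanol, 30% propylene glycol, 50% water: 1 mg/kg mouse; 0.5 mg/kg rat, beagle dog, cynomolgus monkey. Plasma clearance also given as percent of hepatic blood flow.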

[9] = target: T2, C-X-C chemokine receptor type 3; assay: Receptor occupancy of CXCR3 in human whole blood assessed as inhibition of ITAC binding by fluorescence quenching based FACS analysis
[10] = Half life in rat at 0.5 mg/kg, iv; type: ADME, organism-based; set-up: dose 0.5 mg/kg, route intravenous; details: in vivo; how it was run: as §2
[11] = system: Mus musculus; assay: Inhibition of bleomycin-induced leukocyte migration into lungs in C57BL/6 mouse lung injury model by measuring cell count in bronchoalveolar lavage fluid at 1 mg/kg, sc administered for 6 days; type: functional; details: route subcutaneous
How it was run: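 C57BL/6 mice given one intra-tracheal instillation of bleomycin, 1 mg/kg; compound delivered subcutaneously by osmotic mini-pump from challenge day for 6 days; cells counted in bronchoalveolar lavage on day six.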

[12] = Clearance in Beagle dog at 0.5 mg/kg, iv; type: ADME, organism-based, Canis lupus familiaris; set-up: dose 0.5 mg/kg, route intravenous; details: in vivo; how it was run: as §2
[13] = Fraction unbound in Beagle dog plasma; type: ADME, cell-free, Canis lupus familiaris
[14] = system: Rattus norvegicus; assay: Clearance in rat at 0.5 mg/kg, iv; type: ADME, organism-based; set-up: dose 0.5 mg/kg, route intravenous; details: in vivo; how it was run: as §2
[15] = Mean residence time in cynomolgus monkey at 0.5 mg/kg, iv; type: ADME, organism-based, Macaca fascicularis; set-up: dose 0.5 mg/kg, route intravenous; details: in vivo; how it was run: as §2
[16] = Volume of distribution at steady state in mouse at 1 mg/kg, iv; type: ADME, organism-based; set-up: dose 1 mg/kg, route intravenous; details: in vivo, read-out: Vdss; how it was run: as §2
[17] = Clearance in mouse at 1 mg/kg, iv; type: ADME, organism-based; set-up: dose 1 mg/kg, route intravenous; details: in vivo; how it was run: as §2
[18] = Apparent oral bioavailability in cynomolgus monkey at 2 mg/kg; type: ADME, organism-based, Macaca fascicularis; details: in vivo, read-out: Fapp
[19] = system: Mus musculus; assay: Hepatic blood flow in mouse at 1 mg/kg, iv; type: ADME, organism-based, Liver; set-up: dose 1 mg/kg, route intravenous; details: in vivo; how it was run: as §2
[20] = Apparent oral bioavailability in mouse at 5 mg/kg; type: ADME, organism-based; details: in vivo, read-out: Fapp
[21] = Clearance in cynomolgus monkey at 0.5 mg/kg, iv; type: ADME, organism-based, Macaca fascicularis; set-up: dose 0.5 mg/kg, route intravenous; details: in vivo; how it was run: as §2
[22] = system: Rattus norvegicus; assay: Hepatic blood flow in rat at 0.5 mg/kg, iv; type: ADME, organism-based, Liver; set-up: dose 0.5 mg/kg, route intravenous; details: in vivo; how it was run: as §2
[23] = Mean residence time in Beagle dog at 0.5 mg/kg, iv; type: ADME, organism-based, Canis lupus familiaris; set-up: dose 0.5 mg/kg, route intravenous; details: in vivo; how it was run: as §2
[24] = Half life in mouse at 1 mg/kg, iv; type: ADME, organism-based; set-up: dose 1 mg/kg, route intravenous; details: in vivo; how it was run: as §2
[25] = system: Blood; assay: Drug level in C57BL/6 mouse blood at 10 mg/kg, sc after 1 hr; type: ADME, organism-based; set-up: dose 10 mg/kg, route subcutaneous; details: in vivo
How it was run: (§3)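 C57BL/6 mice given bleomycin intra-tracheally and dosed subcutaneously by osmotic mini-pump for 6 days; plasma collected to measure drug level, reported 1 h post dose.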

[26] = Apparent oral bioavailability in rat at 2 mg/kg; type: ADME, organism-based; details: in vivo, read-out: Fapp
[27] = Volume of distribution at steady state in Beagle dog at 0.5 mg/kg, iv; type: ADME, organism-based, Canis lupus familiaris; set-up: dose 0.5 mg/kg, route intravenous; details: in vivo, read-out: Vdss; how it was run: as §2
[28] = Apparent oral bioavailability in Beagle dog at 2 mg/kg; type: ADME, organism-based, Canis lupus familiaris; details: in vivo, read-out: Fapp
[29] = system: Cynomolgus monkey; assay: Hepatic blood flow in cynomolgus monkey at 0.5 mg/kg, iv; type: ADME, organism-based, Macaca fascicularis, Liver; set-up: dose 0.5 mg/kg, route intravenous; details: in vivo; how it was run: as §2
[30] = Half life in cynomolgus monkey at 0.5 mg/kg, iv; type: ADME, organism-based, Macaca fascicularis; set-up: dose 0.5 mg/kg, route intravenous; details: in vivo; how it was run: as §2
[31] = system: Blood; assay: Drug level in C57BL/6 mouse blood at 3 mg/kg, sc after 1 hr; type: ADME, organism-based; set-up: dose 3 mg/kg, route subcutaneous; details: in vivo; how it was run: as §3
[32] = Mean residence time in mouse at 1 mg/kg, iv; type: ADME, organism-based; set-up: dose 1 mg/kg, route intravenous; details: in vivo; how it was run: as §2
[33] = Half life in Beagle dog at 0.5 mg/kg, iv; type: ADME, organism-based, Canis lupus familiaris; set-up: dose 0.5 mg/kg, route intravenous; details: in vivo; how it was run: as §2
[34] = Fraction unbound in cynomolgus monkey plasma; type: ADME, cell-free, Macaca fascicularis
[35] = Fraction unbound in rat plasma; type: ADME, cell-free
[36] = Fraction unbound in mouse plasma; type: ADME, cell-free
[37] = Volume of distribution at steady state in cynomolgus monkey at 0.5 mg/kg, iv; type: ADME, organism-based, Macaca fascicularis; set-up: dose 0.5 mg/kg, route intravenous; details: in vivo, read-out: Vdss; how it was run: as §2
[38] = target: T3, C-X-C chemokine receptor type 3 (Mus musculus, UniProt O88410); assay: Receptor occupancy of CXCR3 in mouse whole blood assessed as inhibition of ITAC binding by fluorescence quenching based FACS analysis
T3 sequence (O88410 whole entry): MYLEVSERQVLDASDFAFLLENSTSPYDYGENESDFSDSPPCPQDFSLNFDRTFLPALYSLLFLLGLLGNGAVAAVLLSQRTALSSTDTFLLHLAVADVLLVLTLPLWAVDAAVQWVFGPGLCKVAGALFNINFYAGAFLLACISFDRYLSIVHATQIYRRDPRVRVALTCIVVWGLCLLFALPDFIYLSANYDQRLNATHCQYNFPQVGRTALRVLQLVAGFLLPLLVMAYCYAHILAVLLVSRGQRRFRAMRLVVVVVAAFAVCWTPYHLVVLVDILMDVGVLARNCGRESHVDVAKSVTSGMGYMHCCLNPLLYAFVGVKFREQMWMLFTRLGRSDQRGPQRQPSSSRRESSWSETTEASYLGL

[39] = Volume of distribution at steady state in rat at 0.5 mg/kg, iv; type: ADME, organism-based; set-up: dose 0.5 mg/kg, route intravenous; details: in vivo, read-out: Vdss; how it was run: as §2
[40] = system: Blood; assay: Drug level in C57BL/6 mouse blood at 1 mg/kg, sc after 1 hr; type: ADME, organism-based; set-up: dose 1 mg/kg, route subcutaneous; details: in vivo; how it was run: as §3
[41] = Mean residence time in rat at 0.5 mg/kg, iv; type: ADME, organism-based; set-up: dose 0.5 mg/kg, route intravenous; details: in vivo; how it was run: as §2

T1 sequence (P08684 whole entry): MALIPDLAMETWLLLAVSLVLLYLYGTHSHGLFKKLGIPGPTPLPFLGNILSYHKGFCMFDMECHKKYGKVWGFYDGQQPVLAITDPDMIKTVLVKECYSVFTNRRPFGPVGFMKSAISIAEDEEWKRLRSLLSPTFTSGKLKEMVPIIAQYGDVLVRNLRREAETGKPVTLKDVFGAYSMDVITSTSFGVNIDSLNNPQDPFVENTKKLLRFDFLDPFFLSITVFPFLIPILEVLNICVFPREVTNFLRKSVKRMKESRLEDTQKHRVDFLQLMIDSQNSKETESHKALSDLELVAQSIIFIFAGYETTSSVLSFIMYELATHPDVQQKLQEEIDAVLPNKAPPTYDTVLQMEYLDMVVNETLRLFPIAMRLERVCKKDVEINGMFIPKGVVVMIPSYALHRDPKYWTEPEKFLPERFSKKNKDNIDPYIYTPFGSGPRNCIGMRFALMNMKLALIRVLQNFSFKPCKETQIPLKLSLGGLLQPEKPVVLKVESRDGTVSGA
Cytochrome P450 2D6, sequence (P10635 whole entry): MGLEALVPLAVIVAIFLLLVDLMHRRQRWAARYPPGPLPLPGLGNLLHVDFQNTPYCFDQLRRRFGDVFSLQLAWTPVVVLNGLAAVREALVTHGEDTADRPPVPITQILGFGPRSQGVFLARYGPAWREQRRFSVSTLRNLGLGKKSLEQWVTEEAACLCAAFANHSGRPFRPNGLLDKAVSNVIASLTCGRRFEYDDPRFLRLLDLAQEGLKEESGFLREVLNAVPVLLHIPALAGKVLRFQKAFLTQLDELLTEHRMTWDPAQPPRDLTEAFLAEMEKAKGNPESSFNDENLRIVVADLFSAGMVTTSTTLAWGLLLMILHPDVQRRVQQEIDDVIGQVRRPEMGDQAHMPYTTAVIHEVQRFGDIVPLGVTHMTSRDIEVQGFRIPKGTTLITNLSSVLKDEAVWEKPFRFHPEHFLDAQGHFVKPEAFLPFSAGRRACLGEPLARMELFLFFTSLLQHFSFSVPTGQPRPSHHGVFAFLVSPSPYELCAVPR

- TDI [1]: Not Active
Structure (SMILES): CCOc1ccc(-c2c([C@@H](C)N(CCS(=O)(=O)CC)C(=O)Cc3ccc(F)c(C(F)(F)F)c3)nc3ncccn23)cc1

- IC50 [2]: 4.1 nM
- IC50 [3]: 816 nM
Structure (SMILES): C[C@H](c1nc2ncccc2c(=O)n1-c1ccc(O)cc1)N(Cc1cccnc1)C(=O)Cc1ccc(OC(F)(F)F)cc1

- IC50 [4]: > 10000 nM
- IC50 [2]: 13 nM
- IC50 [5]: > 10000 nM
Structure (SMILES): C[C@H](c1nc2ncccc2c(=O)n1-c1ccc(Cl)cc1)N(CC1CCS(=O)(=O)CC1)C(=O)Cc1ccc(C(F)(F)F)c(F)c1
- Activity [6]: Non-toxic
- Activity [7]: Non-toxic

- QH [8]: 82%
- IC50 [9]: 9.8 nM
- half-life [10]: 4 h
- clearance [12]: 25 mL/min/kg
- fraction unbound [13]: 0.015
- CL [14]: 8.17 mL/min/kg
- MRT [15]: 8.7 h
- Vd [16]: 0.48 L/kg
- clearance [17]: 2.17 mL/min/kg
- IC50 [4]: > 10000 nM
- IC50 [2]: 12 nM
- bioavailability [18]: 44%
- QH [19]: 3%
- bioavailability [20]: 45%
- clearance [21]: 2 mL/min/kg
- QH [22]: 3%
- IC50 [5]: > 10000 nM
- MRT [23]: 1.1 h
- half-life [24]: 4 h
- Drug uptake [25]: 5.6 mg/kg
- bioavailability [26]: 69%
- Vd [27]: 1.4 L/kg
- bioavailability [28]: > 100%
- QH [29]: 3%
- half-life [30]: 9 h
- Drug uptake [31]: 3.4 mg/kg
- MRT [32]: 3.9 h
- half-life [33]: 1 h
- IC50 [3]: 6 nM
- fraction unbound [34]: 0.037
- fraction unbound [35]: 0.061
- fraction unbound [36]: 0.007
- Vd [37]: 1.2 L/kg
- IC50 [38]: 200 nM
- Vd [39]: 1.9 L/kg
- Drug uptake [40]: 1.3 µM
- MRT [41]: 3.5 h
Structure (SMILES): C[C@H](c1nc2ncccc2c(=O)n1-c1ccc(Cl)cc1)N(CC1CCS(=O)(=O)CC1)C(=O)Cc1ccc(F)c(C(F)(F)F)c1
- EC [11]: 1 mg/kg
- Activity [6]: Non-toxic
- Activity [7]: Non-toxic

- IC50 [2]: 50 nM
- IC50 [3]: 42 nM
Structure (SMILES): CCS(=O)(=O)CCN(C(=O)Cc1ccc(F)c(C(F)(F)F)c1)[C@H](C)c1nc2ncccc2c(=O)n1-c1ccc(F)cc1
- Activity [6]: Non-toxic
- Activity [7]: Non-toxic
